Values without a mark were called inactive. Results filed as inconclusive are left out. Calls of active or inactive are those of the source.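 The calls were made as follows, unless noted: active = cell viability at or below a set limit in both duplicate runs, the limit being the all-compound median minus 4 SD (cut at about 23% in these data, passing the limit was not always enough); inconclusive = no clear call, values can overlap the other calls; inactive = the rest.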
How the values were obtained:
[1] = OD615 S. cerevisiae growth inhibition, permissive medium, pilot counter-assay, permissive growth control for S. cerevisiae lifespan shortening project (AID 705;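 active = growth inhibition above 25% in both replicates, a cutoff set 3 SD above the mean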); conditions: OD615, 24 h, at 10 µM, active compounds read high
Summary of the method: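 System – S. cerevisiae with engineered DeaD lifespan system · Buffer or medium – SC raffinose/galactose permissive medium · Schedule – cells pre-grown 4 h, then 24 h compound exposure, 30 °C humidified · Technique – culture turbidity as optical density at 615 nm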

[2] = Restrictive medium S. cerevisiae growth inhibition, OD615, pilot screen of yeast lifespan reduction project, restrictive growth control (AID 706;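 active = growth inhibition above a set limit, 3 SD over mean compound inhibition, in both replicates, cut at about 43% in these data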;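 also: modified DeaD lifespan yeast strain shifted to restrictive glucose medium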); conditions: OD615, 48 h, at 10 µM, active compounds read high
Summary of the method: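 Material: engineered S. cerevisiae DeaD strain / Medium: glucose-based CSMM-D restrictive medium / Compound: single dose of 10 µM compound final, 0.25% DMSO / Timing: 4 h pre-incubation, 48 h exposure at 30 °C / Technique: OD615 absorbance reading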

[3] = viability gain of MRP-1-high H69AR cells under doxorubicin, pilot screen, MRP-1 activator project, CellTiter-Glo, duplicate (AID 807;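 active = viability increase at or above a cutoff of the median across tested compounds plus 3 SD, cut at about 8.5% in these data, passing the limit was not always enough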;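 also: compound pretreatment 18-22 h then 72 h combined with doxorubicin; 0% = doxorubicin alone and 100% = vehicle without doxorubicin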); conditions: H69AR viability with doxorubicin, CellTiter-Glo luminescence; at 10 µM; active compounds read high
[4] = growth suppression of beta-catenin knockout HCT116, pilot screen, human colon tumor cells (AID 823); conditions: CellTiter-Glo, 60 h, at 10 µM, active compounds read low;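 also: 0% = wells killed by 20 µM Hyamine and 100% = untreated DMSO cell wells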
[5] = growth suppression of PTEN-deleted HCT116, pilot screen, cell-based, HCT116 clonal line, CellTiter-Glo (AID 824;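 active = viability at or below 27.92% in each of two runs, the all-compound median minus 4 SD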;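 also: 0% = 20 µM Hyamine control and 100% = vehicle cell control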); conditions: 60 h, at 10 µM, active compounds read low
[6] = inhibitors of the yeast RAM network, pilot screen, dse1pr::URA3 reporter, 5-FOA selection (AID 869;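 active = inhibition over a set limit, the all-compound mean plus 3 SD, in both replicate runs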;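 also: 0% = DMSO wells with no growth and 100% = 10 µM 1-NA-PP1 with full growth; RAM network block rescues cells from 5-FOA so hits raise OD615 growth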); conditions: S. cerevisiae dse1pr::URA3 5-FOA growth, OD615, 2 d; at 10 µM; active compounds read high; strain carries analog-sensitive mutant Cbk1 kinase
[7] = RAM signaling pathway blockade in yeast – S. cerevisiae, Pdr1DBD-CYC8 efflux-inhibited sensitized strain, primary screen (AID 1298;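 active = RAM network inhibition above 8.4% in each of two replicates, 3 SD over the compound average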;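 also: 0% = DMSO untreated cells without growth and 100% = 10 µM 1-NA-PP1 full growth; higher means more yeast growth rescued from 5-FOA killing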); conditions: S. cerevisiae cbk1-as DSE1-URA3 strain, 5-FOA growth OD615, 2 d; at 50 µM; active compounds read high

Compound | growth inhibition [1] [%] | growth inhibition [2] [%] | viability increase [3] [%] | viability [4] | viability [5] | inhibition [6] [%] | RAM network inhibition [7] [%]
Cc1cc(=O)oc2cc(OCC(O)CN3CCN(c4ccc(F)cc4)CC3)ccc12 (stereo not drawn) | -10.4 | -2.92 | -0.12 | 74.5% | 80.8% | 0.85 | -0.18
COc1ccc(OCC(=O)N2CCN(C(=O)c3ccccc3)CC2)cc1 | -15.8 | -9.8 | 1.19 | 91.1% | 87.2% | 1.66 | 0.47
CC(=O)c1c(C)nc2ccc(Br)cc2c1C(=O)O | -10.2 | 8.3 | -1.9 | 98.2% | 97.4% | 1.79 | 1.15
CCOc1cccc(NC(=O)Cc2cccs2)c1 | -8.74 | -0.895 | -1.86 | 94.1% | 84.6% | 1.06 | 4.72
CC1CCCCN1S(=O)(=O)c1cccc2cccnc12 (stereo not drawn) | 6.45 | 16.5 | -3.21 | 96.8% | 83.7% | 0.47 | 3.59
COCCOC(=O)C1=C(C)NC2=C(C(=O)CCC2)C1c1cc2c(cc1Br)OCO2 (stereo not drawn) | -18.1 | -17 | -0.03 | 92.4% | 102% | 1.16 | 5.69
COc1cccc(-c2nc3cc(C)ccc3o2)c1 | -5.93 | 0.415 | -4.74 | 87.2% | 75.4% | 1.08 | 4.09
Cc1ccc(-c2nc(C#N)c(N3CCCCC3)o2)cc1 | -4.44 | -6.95 | -1.61 | 98% | 78.1% | 1.51 | 3.37
COc1ccc(S(=O)(=O)N2CCN(Cc3c[nH]c4ccccc34)CC2)cc1 | -13.2 | -14.2 | -4.53 | 80.7% | 89.6% | 2.11 | 4.82
COc1ccc(-c2nc(C(N)=O)c3[nH]c(=O)n(-c4ccccc4OC)c3n2)c(OC)c1 | -0.775 | 4.02 | -4.59 | 74.1% | 63.2% | 0.63 | 0.1
COc1ccc(CNC(=O)Cn2cc3c(n2)CCCCC3)cc1 | 2.42 | -0.895 | -2.29 | 102% | 91.9% | 0.54 | -1.07
C=CCN(C1CCCCC1)S(=O)(=O)c1ccc2c(c1)oc(=O)n2C | -16.7 | -11.6 | -4.14 | 86.5% | 80.4% | 2.28 | 6
CSc1nnc(NC(=O)c2cc3ccccc3oc2=O)s1 | -6.82 | -6.74 | -2.29 | 93.8% | 95.5% | 1.24 | 4.01
CCCn1c(C(C)NC(C)=O)nc2ccccc21 (stereo not drawn) | -10.3 | -16.9 | -1.47 | 99.2% | 90.7% | 1.3 | 1.25
O=C1NCC2=C1C(c1ccc(Br)cc1)Nc1ccccc1N2 (stereo not drawn) | -14.3 | -0.565 | 0.99 | 106% | 96.1% | -0.645 | -2.69
Cc1csc(C(C#N)C(=O)c2cc3ccccc3o2)n1 (stereo not drawn) | -21.6 | -8.8 | -0.75 | 93.7% | 85.3% | 2.67 | 0.32
COC(=O)Nc1c(C(=O)OC)cc(OC)c(OC)c1OC | -3.62 | -6.57 | -2.87 | 94.7% | 97.4% | -0.495 | 4.86
O=C(NCC(c1ccc(F)cc1)N1CCOCC1)c1ccc(Br)o1 (stereo not drawn) | -9.34 | -13.2 | -1.97 | 86.3% | 81.8% | 2.88 | 1.24
COc1ccc(S(=O)(=O)N2CCN(C)CC2)c2ccccc12 | -8.04 | -2.78 | -3.62 | 102% | 91.3% | 1.06 | 2.19
COc1ccc(-c2nc(C#N)c(NCCCN3CCOCC3)o2)cc1 | 0.22 | -5.34 | -0.09 | 103% | 94% | 1.28 | 0.89
Cc1ccccc1-n1nc2c(c1NC(=O)c1cccc(F)c1)CS(=O)C2 (stereo not drawn) | -8.75 | 5.54 | 0.96 | 98.8% | 98.5% | 0.835 | 7.75
CCOC(=O)N1CCN(C(=O)COc2ccc(Br)cc2)CC1 | -16.4 | 11.8 | 1.9 | 100% | 90.6% | 1.12 | 6.68
CC1CN(S(=O)(=O)c2ccc(C(=O)Nc3nnc(-c4ccc5c(c4)CCCC5)o3)cc2)CC(C)O1 (stereo not drawn) | -19.1 | 1.69 | -5.17 | 21.1% (active) | 19.7% (active) | 1.67 | 5.1
CC1Cc2ccccc2N1C(=O)c1cnc2n(c1=O)CCS2 (stereo not drawn) | -2.36 | -4.37 | -0.53 | 94.4% | 98.9% | -0.135 | 2.13
CCOc1cc(CN2CCN(c3cccc(C(F)(F)F)c3)CC2)ccc1O | -9.48 | -4.3 | -5.3 | 82.7% | 82.9% | 1.4 | 0.97

Compound | growth inhibition [1] [%] | growth inhibition [2] [%] | viability increase [3] [%] | viability [4] | viability [5] | inhibition [6] [%] | RAM network inhibition [7] [%]
CC1CCN(C(=O)CSc2nnc(-c3ccco3)o2)CC1 | 0.09 | 6.93 | 0.32 | 106% | 102% | 2.54 | 1.64
CN(C)CCCNc1ncnc2c1cnn2-c1ccccc1 | -5.54 | -5.82 | 2.9 | 94.3% | 106% | 0.27 | -0.77
Cc1ccc(C(=O)Nc2ccc3c(c2)CCC3)o1 | -3.56 | -9.54 | -2.44 | 77.5% | 69.8% | 0.895 | -0.68
CCOC(=O)N1CCN(CC(O)c2ccc3cc[nH]c3c2)CC1 (stereo not drawn) | -10.8 | -0.09 | -3.2 | 88.8% | 88.4% | 1.44 | 1.94
O=C1CN(C(=O)COc2ccccc2)CCN1 | -14.3 | -15.5 | -1.4 | 99.3% | 96.8% | 1.35 | -0.43
O=C(/C=N/O)Nc1ccccc1C(=O)O | -14.8 | -16.7 | -2.95 | 97.1% | 98.5% | 2.12 | 4.14
COc1ccc(N2C(=O)CC(c3ccc(OC(C)C)cc3)C2=O)cc1 (stereo not drawn) | -5.08 | -8.6 | 1.46 | 97.9% | 104% | 1.39 | 3.45
Cc1cc2cc(CNC(=O)c3ccco3)ccc2n1C | -7.55 | -15.6 | -4.26 | 106% | 94.4% | 1.89 | 6.42
c1cn2c(NC3CCCC3)c(-c3ccc(N4CCOCC4)cc3)nc2cn1 | -2.94 | 7.59 | -4.3 | 88.8% | 77.8% | 1.78 | 3.25
CCOC(=O)Cc1cnc(NC(=O)c2ccccc2)s1 | 6.17 | 5.05 | -1.51 | 92.3% | 89.6% | 0.365 | 2.27
Cc1nc2nc[nH]c2cc1Br | 5.74 | 6.22 | -2.75 | 97.8% | 100% | 0.705 | -0.41
CCOC(=O)Cc1nnc(NC(=O)C(CC)Sc2nc(C)cc(=O)[nH]2)s1 (stereo not drawn) | 6.95 | 22.4 | -0.54 | 83.4% | 96.7% | 2.96 | 2.97
O=C(Nc1nc(-c2ccco2)c(-c2ccco2)s1)C1CC(=O)N(c2ccc3c(c2)OCCO3)C1 (stereo not drawn) | -14.8 | -20.3 | -3.72 | 76.5% | 78.8% | 2.66 | 4.02
Cc1ccc2oc(=O)c3cnn(CC(=O)Nc4ccccc4N4CCN(C)CC4)c3c2c1 | 0.52 | -25.3 | -6.16 | 8.9% (active) | 6.03% (active) | -0.415 | -0.65
CCCCC(=O)Nc1ccc(Br)cc1C(=O)O | 5.08 | -10.9 | 0.11 | 89.9% | 97.8% | 1.95 | -1.59
COCCNC(=O)Cn1ncc2ccsc2c1=O | -1.34 | 5.16 | 0.35 | 107% | 100% | 2.33 | 4.98
COc1ccc(-n2c(C)nc3c(cnn3-c3ccc(C)c(C)c3)c2=O)cc1 | -13.7 | 8.51 | 2.3 | 86% | 79% | 2.09 | 5.89
CCOc1ccccc1Oc1c(C)oc2cc(OC(=O)N3CCOCC3)ccc2c1=O | -12.9 | -3.33 | -0.28 | 103% | 103% | 2.8 | 4.64
CCOC(=O)Cn1c(=O)oc2cc(S(=O)(=O)Nc3ccc(N(CC)CC)cc3C)ccc21 | -11.3 | -8.05 | 0.16 | 85.6% | 86.6% | 1.81 | 9.51
O=C(CC1NC(=O)NC1=O)NC1(C(=O)NC2CCCCC2)CCCCC1 (stereo not drawn) | -9.09 | 5.08 | 0.88 | 99.3% | 102% | 1.18 | -0.62
Cn1c(C(=O)NCCc2ccsc2)cc2c(=O)n(C)c3ccccc3c21 | -13.2 | -8.68 | -4.49 | 105% | 92.2% | 2.64 | 4.41
COc1cc(C2C(C(=O)Nc3ccc(F)cc3)=C(C)Nc3nc(CCCO)nn32)cc(OC)c1OC (stereo not drawn) | -2.56 | -11.4 | -1.09 | 105% | 92.7% | 2.58 | 1.42
Oc1c(C(c2cccs2)N2CCOCC2)sc2ncnn12 (stereo not drawn) | 11.1 | -3.88 | 0.31 | 105% | 101% | 0.895 | 5.2
CCOC(=O)C1CCCN(C(=O)c2ccc(CNc3c(N4CCC(C)CC4)c(=O)c3=O)cc2)C1 (stereo not drawn) | -16.1 | -24.3 | 0.29 | 102% | 98.9% | 2.57 | 4.84

Source: PubChem BioAssay
